According to ChEMBL document CHEMBL1811814, “Synthesis and evaluation of indole, pyrazole, chromone and pyrimidine based conjugates for tumor growth inhibitory activities--development of highly efficacious cytotoxic agents” (Eur J Med Chem, 2010):

Experiments:
Assay type in all cases: functional
SF-268 = test: Growth inhibition of human SF268 cells
SF-295 [1] = test: Growth inhibition of human SF295 cells
SF-539 = test: Growth inhibition of human SF539 cells
M14 [2] = test: Growth inhibition of human M14 cells
SK-MEL-5 [3] = test: Growth inhibition of human SK-MEL-5 cells
OVCAR-3 = test: Growth inhibition of human OVCAR3 cells
OVCAR-5 [4] = test: Growth inhibition of human OVCAR5 cells
OVCAR-8 = test: Growth inhibition of human OVCAR8 cells
786-0 [5] = test: Growth inhibition of human 786-0 cells
CAKI-1 [6] = test: Growth inhibition of human Caki1 cells
TK-10 = test: Growth inhibition of human TK10 cells
UO-31 [7] = test: Growth inhibition of human UO31 cells
PC-3 = test: Growth inhibition of human PC3 cells
DU-145 = test: Growth inhibition of human DU145 cells
MDA-MB-231 = test: Growth inhibition of human MDA-MB-231 cells
[8] = Growth inhibition of human Hs 578T cells
BT-549 [9] = test: Growth inhibition of human BT549 cells
MDA-MB-468 = test: Growth inhibition of human MDA-MB-468 cells
CCRF-CEM [10] = test: Growth inhibition of human CCRF-CEM cells assessed tumor cell growth at 10^-5 M; set-up: scale not given: the % may be the effect or the level left
How it was run: (§1)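 NCI 60-human-tumor-cell-line panel screen. Each compound was tested at a single concentration of 10^-5 M, and percent growth of tumor cells was recorded for each cell line. Growth inhibition was expressed from these percent-growth values.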

[11] = Growth inhibition of human […] cells assessed tumor cell growth at 10^-5 M; set-up: scale not given: the % may be the effect or the level left; how it was run: as §1
EKVX = test: Growth inhibition of human EKVX cells assessed tumor cell growth at 10^-5 M; set-up: scale not given: the % may be the effect or the level left; how it was run: as §1
NCI-H226 = test: Growth inhibition of human NCI-H226 cells assessed tumor cell growth at 10^-5 M; set-up: scale not given: the % may be the effect or the level left; how it was run: as §1
NCI-H522 [12] = test: Growth inhibition of human NCI-H522 cells assessed tumor cell growth at 10^-5 M; set-up: scale not given: the % may be the effect or the level left; how it was run: as §1
HCT-15 = test: Growth inhibition of human HCT15 cells assessed tumor cell growth at 10^-5 M; set-up: scale not given: the % may be the effect or the level left; how it was run: as §1
HT-29 = test: Growth inhibition of human HT-29 cells assessed tumor cell growth at 10^-5 M; set-up: scale not given: the % may be the effect or the level left; how it was run: as §1
SF-295 [13] = test: Growth inhibition of human SF295 cells assessed tumor cell growth at 10^-5 M; set-up: scale not given: the % may be the effect or the level left; how it was run: as §1
SNB-19 = test: Growth inhibition of human SNB19 cells assessed tumor cell growth at 10^-5 M; set-up: scale not given: the % may be the effect or the level left
How it was run: (§2)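 Single-dose screen at 10^-5 M across the 60 human tumor cell line panel, run to NCI standards. The value is the percent growth of each cell line in the presence of compound. Compounds active at this dose moved on to five-concentration testing (10^-4 to 10^-8 M).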

U-251 = test: Growth inhibition of human U251 cells assessed tumor cell growth at 10^-5 M; set-up: scale not given: the % may be the effect or the level left; how it was run: as §2
Malme-3M = test: Growth inhibition of human MALME-3M cells assessed tumor cell growth at 10^-5 M; set-up: scale not given: the % may be the effect or the level left; how it was run: as §1
M14 [14] = test: Growth inhibition of human M14 cells assessed tumor cell growth at 10^-5 M; set-up: scale not given: the % may be the effect or the level left; how it was run: as §1
MDA-MB-435 = test: Growth inhibition of human MDA-MB-435 cells assessed tumor cell growth at 10^-5 M; set-up: scale not given: the % may be the effect or the level left; how it was run: as §1
SK-MEL-5 [15] = test: Growth inhibition of human SK-MEL-5 cells assessed tumor cell growth at 10^-5 M; set-up: scale not given: the % may be the effect or the level left; how it was run: as §1
UACC-257 = test: Growth inhibition of human UACC257 cells assessed tumor cell growth at 10^-5 M; set-up: scale not given: the % may be the effect or the level left; how it was run: as §2
OVCAR-5 [16] = test: Growth inhibition of human OVCAR5 cells assessed tumor cell growth at 10^-5 M; set-up: scale not given: the % may be the effect or the level left; how it was run: as §1
NCI/ADR-RES = test: Growth inhibition of human NCI/ADR-RES cells assessed tumor cell growth at 10^-5 M; set-up: scale not given: the % may be the effect or the level left; how it was run: as §1
SK-OV-3 = test: Growth inhibition of human SKOV3 cells assessed tumor cell growth at 10^-5 M; set-up: scale not given: the % may be the effect or the level left; how it was run: as §1
786-0 [17] = test: Growth inhibition of human 786-0 cells assessed tumor cell growth at 10^-5 M; set-up: scale not given: the % may be the effect or the level left; how it was run: as §1
A498 = test: Growth inhibition of human A498 cells assessed tumor cell growth at 10^-5 M; set-up: scale not given: the % may be the effect or the level left; how it was run: as §1
ACHN = test: Growth inhibition of human ACHN cells assessed tumor cell growth at 10^-5 M; set-up: scale not given: the % may be the effect or the level left; how it was run: as §1
CAKI-1 [18] = test: Growth inhibition of human Caki1 cells assessed tumor cell growth at 10^-5 M; set-up: scale not given: the % may be the effect or the level left; how it was run: as §1
RXF 393 = test: Growth inhibition of human RXF393 cells assessed tumor cell growth at 10^-5 M; set-up: scale not given: the % may be the effect or the level left; how it was run: as §1
SN12C = test: Growth inhibition of human SN12C cells assessed tumor cell growth at 10^-5 M; set-up: scale not given: the % may be the effect or the level left; how it was run: as §1
UO-31 [19] = test: Growth inhibition of human UO31 cells assessed tumor cell growth at 10^-5 M; set-up: scale not given: the % may be the effect or the level left; how it was run: as §2
[20] = Growth inhibition of human Hs 578T cells assessed tumor cell growth at 10^-5 M; set-up: scale not given: the % may be the effect or the level left; how it was run: as §1
BT-549 [21] = test: Growth inhibition of human BT549 cells assessed tumor cell growth at 10^-5 M; set-up: scale not given: the % may be the effect or the level left; how it was run: as §1
CCRF-CEM [22] = test: Growth inhibition of human CCRF-CEM cells
MOLT-4 = test: Growth inhibition of human MOLT4 cells
HOP-62 = test: Growth inhibition of human HOP62 cells
HOP-92 = test: Growth inhibition of human HOP92 cells
NCI-H522 [23] = test: Growth inhibition of human NCI-H522 cells
COLO 205 = test: Growth inhibition of human COLO205 cells
[24] = read-out: LC50 (the source's name)

O=C1Nc2ccccc2/C1=C/c1cn(C(=O)c2c(Cl)cccc2Cl)c2ccccc12
GI50 (SF-268): 2.4 µM
CC50 (SF-268; [24]): 57.5 µM
GI50 (SF-295 [1]): 2.2 µM
CC50 (SF-295 [1]; [24]): 66.1 µM
GI50 (SF-539): 5 µM
CC50 (SF-539; [24]): 66.1 µM
GI50 (M14 [2]): 2.3 µM
CC50 (M14 [2]; [24]): 33.8 µM
GI50 (SK-MEL-5 [3]): 7.6 µM
CC50 (SK-MEL-5 [3]; [24]): 45.7 µM
GI50 (OVCAR-3): 1.6 µM
CC50 (OVCAR-3; [24]): 8.1 µM
GI50 (OVCAR-5 [4]): 8.9 µM
CC50 (OVCAR-5 [4]; [24]): > 100 µM
GI50 (OVCAR-8): 4.1 µM
CC50 (OVCAR-8; [24]): > 100 µM
GI50 (786-0 [5]): 3.3 µM
CC50 (786-0 [5]; [24]): 91.2 µM
GI50 (CAKI-1 [6]): 1.9 µM
CC50 (CAKI-1 [6]; [24]): > 100 µM
GI50 (TK-10): 10.4 µM
CC50 (TK-10; [24]): > 100 µM
GI50 (UO-31 [7]): 1.1 µM
CC50 (UO-31 [7]; [24]): 48.9 µM
GI50 (PC-3): 2.4 µM
CC50 (PC-3; [24]): > 100 µM
GI50 (DU-145): 2.7 µM
CC50 (DU-145; [24]): 46.7 µM
GI50 (MDA-MB-231): 3.1 µM
CC50 (MDA-MB-231; [24]): > 100 µM
GI50 [8]: 2.2 µM
CC50 [8, 24]: > 100 µM
GI50 (BT-549 [9]): 2.4 µM
CC50 (BT-549 [9]; [24]): 37.1 µM
GI50 (MDA-MB-468): 4.4 µM
CC50 (MDA-MB-468; [24]): 69.1 µM
Activity (CCRF-CEM [10]): 70.5%
Activity [11]: 51.8%
Activity (EKVX): 81.4%
Activity (NCI-H226): 48.1%
Activity (NCI-H522 [12]): 55.3%
Activity (HCT-15): 30.9%
Activity (HT-29): 69.6%
Activity (SF-295 [13]): 44.5%
Activity (SNB-19): 68.6%
Activity (U-251): 35.8%
Activity (Malme-3M): 116.7%
Activity (M14 [14]): 66.2%
Activity (MDA-MB-435): 85.6%
Activity (SK-MEL-5 [15]): 63%
Activity (UACC-257): 79.1%
Activity (OVCAR-5 [16]): 84.9%
Activity (NCI/ADR-RES): 57.7%
Activity (SK-OV-3): 71.8%
Activity (786-0 [17]): 57%
Activity (A498): 52.5%
Activity (ACHN): 43.6%
Activity (CAKI-1 [18]): 18.7%
Activity (RXF 393): -4.1%
Activity (SN12C): 56%
Activity (UO-31 [19]): 50.7%
Activity [20]: 64.6%
Activity (BT-549 [21]): 51.7%
GI50 (CCRF-CEM [22]): 0.34 µM
CC50 (CCRF-CEM [22]; [24]): > 100 µM
GI50 (MOLT-4): 2.8 µM
LC50 (MOLT-4): > 100 µM
GI50 (HOP-62): 12.8 µM
CC50 (HOP-62; [24]): > 100 µM
GI50 (HOP-92): 1.5 µM
CC50 (HOP-92; [24]): > 100 µM
GI50 (NCI-H522 [23]): 4.2 µM
LC50 (concentration killing 50% of cells) (NCI-H522 [23]): 54.9 µM
GI50 (COLO 205): 7.6 µM
LC50 (COLO 205): 54.9 µM
